V-ATPase pH: regulators of yeast V-ATPase proton transport | S. cerevisiae, pHLuorin cytosolic pH fluorescence | response, % at 10 µM | 350,000 compounds, 0.37% hits | AID 504577; in the data active means response mostly above about 7.3%, no sharp cut-off; inactive means mostly below about 5.4%; further: actives read high
Arr AP2 block: blocks beta-arrestin peptide binding to AP2 adaptin; inhibition, % at 10 µM; AID 504490; FITC-arrestin peptide / GST-AP2 beads, flow cytometry; AP2 beta2 appendage carries R879A mutation; 340,000 compounds, 0.31% hits;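 active means inhibition above a set limit, near 3 SD of compounds lacking own fluorescence, cut at about 54% in these data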;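 further: plate controls were DMSO wells for no effect and 5 µM unlabelled arrestin peptide for full effect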
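Test system: GST-tagged AP2 beta2-adaptin appendage (R879A) on 4 µm glutathione beads; also added: fluorescein-tagged arrestin peptide at 50 nM final; timing: 12 min plus 1 h, RT; signal: flow cytometry, FL1 (488/535 nm); read-out: percent drop in bead-associated FITC signal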
NTR1 ag: activates human neurotensin receptor 1; 330,000 compounds, 0.17% hits; NTR1-U2OS beta-arrestin-GFP spot imaging, agonist mode; activation, % at 20 µM;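 active means activation at or above 40% of the spot to cytoplasm intensity ratio, with at least 20 cells analyzed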;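 further: 0% = DMSO without peptide and 100% = 100 nM NTR1 peptide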
MIN6 prolif: induces beta-cell replication in MIN6 cells | proliferation, % at 10 µM | AID 2380 | 330,000 compounds, 0.29% hits | MIN6 cells proliferation, ATPlite luminescence, 48 h; cells starved in 0.2% serum; 100% = growth in 10% serum;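 active means compounds whose signal lies at least 3.5 SD above the mean of all wells on their plate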;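 further: 0% = DMSO-treated cells in low-serum medium and 100% = 10% serum control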
T cell HTS: modulates CD8 T cell binding to vesicles; response (vesicle binding), % at 7 µM; 330,000 compounds, 0.068% hits; 2C CD8+ T cell-vesicle binding, flow cytometry; active compounds read low;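 active means response, share of CD8 T cells binding vesicles, and their 90th percentile fluorescence all below set limits, cut at about 80% in these data, passing the limit was not always enough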;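 further: values below 100% mean blocked vesicle binding to the CD8+ T cells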
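Also added: QL9-peptide-loaded Drosophila micro-vesicles bearing Ld, ICAM-1 and B7-1; Test system: purified 2C TCR transgenic mouse naive CD8+ T cells; Measured by: cytometric PE anti-B7-1 and Alexa647 anti-CD8 signals after 1% paraformaldehyde fixation; Timing: binding step 1.5 h, 37 °C, antibody labelling 20 min, ice.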
Xi reactivation: X-chromosome reactivation activator; XiGFP mouse fibroblasts, % GFP-positive cells imaging, 3 d; cells co-treated with 5-aza-dC sensitizer; scaled so ellipticine positive control = 100%; activation, % at 7.58 µM; 360,000 compounds, 0.055% hits;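 active means mean normalized replicate activation at least 10% and every replicate at or above 10%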;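 further: 0% = median of on-plate neutral control wells and 100% = ellipticine 6 µM median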
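material = 68-5-11 XiGFP fibroblast line | medium = DMEM plus 5-aza-dC sensitizer | schedule = 3 days compound exposure | benchmarks = positive control ellipticine, 6 µM final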
Arr AP2 CP1: human beta-arrestin and AP2 interaction inhibition, cherry pick. shares compounds with Arr AP2 block. GST-AP2 beads, FITC arrestin peptide binding, flow cytometry; GST-fused beta2-adaptin appendage, R879A mutant. inhibition, % at 10 µM. 1,300 compounds, 2% hits. AID 504908;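 active means inhibition above a set limit, roughly 3 SD of non-fluorescent compound noise, cut at about 38% in these data; inactive means inhibition at or below that limit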;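 further: loss of bead fluorescence from 50 nM FITC arrestin peptide bound to appendage; 0% = negative control wells and 100% = excess unlabelled arrestin peptide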
Target sequence (P63010 whole entry, looked up, the tested form may be a part, one chain of several): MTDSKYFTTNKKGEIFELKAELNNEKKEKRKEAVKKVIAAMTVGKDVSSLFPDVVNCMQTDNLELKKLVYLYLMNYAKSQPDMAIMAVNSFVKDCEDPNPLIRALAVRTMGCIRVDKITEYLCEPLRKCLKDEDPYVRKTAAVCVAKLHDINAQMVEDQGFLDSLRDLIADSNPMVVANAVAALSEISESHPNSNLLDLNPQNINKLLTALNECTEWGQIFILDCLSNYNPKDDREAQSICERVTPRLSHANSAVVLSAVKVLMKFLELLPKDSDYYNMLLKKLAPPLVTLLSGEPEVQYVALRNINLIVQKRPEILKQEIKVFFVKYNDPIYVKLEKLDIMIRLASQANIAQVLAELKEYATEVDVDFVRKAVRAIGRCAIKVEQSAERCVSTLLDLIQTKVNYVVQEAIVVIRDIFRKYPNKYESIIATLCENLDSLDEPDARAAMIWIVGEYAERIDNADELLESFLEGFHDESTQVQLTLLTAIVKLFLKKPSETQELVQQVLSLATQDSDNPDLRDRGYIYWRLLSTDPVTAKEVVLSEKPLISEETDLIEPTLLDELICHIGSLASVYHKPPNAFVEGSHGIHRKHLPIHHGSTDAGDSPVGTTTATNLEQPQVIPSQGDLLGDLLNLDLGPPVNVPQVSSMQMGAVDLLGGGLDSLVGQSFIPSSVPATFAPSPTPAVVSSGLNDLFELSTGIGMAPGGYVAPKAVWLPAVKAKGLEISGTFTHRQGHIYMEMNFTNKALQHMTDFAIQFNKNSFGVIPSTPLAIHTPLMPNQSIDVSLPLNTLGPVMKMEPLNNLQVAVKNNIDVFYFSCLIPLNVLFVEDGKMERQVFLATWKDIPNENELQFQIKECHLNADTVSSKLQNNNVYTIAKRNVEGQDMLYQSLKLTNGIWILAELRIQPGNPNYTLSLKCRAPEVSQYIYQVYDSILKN
GST-FITC bead: disrupts GST binding to glutathione beads, arrestin-AP2 artifact; shares compounds with Arr AP2 block; GST-fluorescein binding to GSH beads, fluorescence, counter-screen; inhibition, % at 10 µM; 1,300 compounds, 2% hits; AID 588338;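 active means inhibition above 50%, about 3 SD of the inhibition seen with non-fluorescent compounds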;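 further: fluorescein maleimide labelled GST captured on 4 micron glutathione beads; higher means more loss of bead fluorescence from quenching or blocked binding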
Active calls of the source: *; i = inactive; / = no result shown. Only some compounds are listed: those with a hit (about 0.89% of all), similar ones and a draw of the others.

SMILES | V-ATPase pH | Arr AP2 block | NTR1 ag | MIN6 prolif | T cell HTS | Xi reactivation | Arr AP2 CP1 | GST-FITC bead
O=C(Cn1cc(C(F)(F)F)ccc1=O)N1CCc2ccccc21 | -3.5 | 65.3* | -2.1 | -3.2 | 399.6 | 0.0 | -10.6 | -2.8
CCN1/C(=C/C(C)=C/c2sc3ccccc3[n+]2CC)Sc2ccccc21 | 0.8 | 85.9* | -2.2 | -5.2 | 319.7 | 3.6 | 71.2* | 48.2
COc1ccc(-c2cc(C(F)F)n3ncc(C(=O)N4CCCc5ccccc54)c3n2)cc1 | 2.6 | 105.5* | 2.8 | -3.2 | 82.2 | 0.0 | 8.2 | 65.5*
Cc1ccc(S(=O)(=O)N(C)C[C@@H]2OCCCC[C@H](C)Oc3ccc(NC(=O)Nc4ccc(F)cc4)cc3C(=O)N([C@@H](C)CO)C[C@@H]2C)cc1 | / | / | / | / | / | 0.3 | / | /
O=C(Nc1ccc(OC(F)F)cc1)c1cc(S(=O)(=O)N2CCOCC2)ccc1N1CCCC1 | 0.3 | 27.9 | / | / | / | 0.0 | 0.6 | 2.0
CC(C)OC(=O)CSc1nc(Cc2ccccc2)nc2ccccc12 | 3.1 | 71.3* | 10.5 | 0.4 | 295.2 | 0.1 | -10.5 | 0.1
C[C@@H]1CN([C@@H](C)CO)C(=O)c2cc(NC(=O)Nc3ccc4c(c3)OCO4)ccc2O[C@H]1CN(C)Cc1ccc(-c2ccccc2)cc1 | / | / | / | / | / | 0.1 | / | /
O=C(NC1CCCCCC1)c1cc(S(=O)(=O)N2CCOCC2)ccc1N1CCCCC1 | -3.5 | -8.2 | 2.0 | -4.0 | 312.6 | / | -8.1 | -3.9
S=C(Nc1ccccc1Cl)NC1CCN(Cc2ccccc2)CC1 | -4.3 | 34.3 | 2.7 | -1.5 | 110.1 | 0.0 | / | /
O=C1CCCC2=C1C(c1cccs1)Nc1ccccc1N2 (centres undefined) | 1.6 | 70.1* | 3.2 | -0.3 | 222.7 | 0.0 | -4.3 | -3.5
N#C/C(=C\c1cn[nH]c1-c1ccc(Cl)cc1)C(=O)NC1CC1 | 1.3 | -6.0 | -1.0 | 0.0 | 583.7 | / | / | /
C[C@@H]1CN([C@H](C)CO)C(=O)c2cc(/C=C/c3ccccc3)cnc2O[C@H]1CN(C)C(=O)Nc1ccc(C(F)(F)F)cc1 | / | / | / | / | / | -1.3 | / | /
C[C@@H]1CN([C@@H](C)CO)C(=O)Cc2cc(NS(=O)(=O)c3ccc(F)cc3)ccc2O[C@@H]1CN(C)Cc1ccc(Oc2ccccc2)cc1 | / | / | / | / | / | -0.7 | / | /
COCCN(C(=O)COC(=O)/C(=C/c1ccccc1)NC(C)=O)c1c(N)n(Cc2ccccc2)c(=O)[nH]c1=O | -0.5 | 59.3* | 2.5 | 0.3 | 299.3 | 0.0 | 10.5 | -0.5
C[C@H]1CCCCO[C@H](CN(C)S(C)(=O)=O)[C@@H](C)CN([C@@H](C)CO)C(=O)c2cc(NS(C)(=O)=O)ccc2O1 | / | / | / | / | / | 0.3 | / | /
COc1ccc(S(=O)(=O)N2CCC3(CC2)CN(Cc2ccncc2)[C@H](CO)c2[nH]c4cc(OC)ccc4c23)cc1 | / | / | / | / | / | 0.2 | / | /
CO[C@H]1CN(C)C(=O)c2cc(NC(=O)C3CCCC3)ccc2OC[C@H](C)N(C(=O)CC2CC2)C[C@@H]1C | / | / | / | / | / | 0.0 | / | /
COc1ccccc1-c1ccc2n(c1=O)C[C@H]1[C@H](CO)[C@@H](C(=O)NCc3ccccc3F)N[C@@H]21 | / | / | / | / | / | -0.1 | / | /
CCOC(=O)C1=C(COC(=O)C(CC)Oc2ccccc2)NC(=O)NC1C (centres undefined) | 0.3 | -8.6 | 0.4 | 1.8 | 166.2 | 0.0 | -8.6 | -6.4
CN(C)c1oc(COc2ccc(F)cc2)nc1C#N | 0.8 | 55.0* | -1.8 | 0.0 | 281.8 | 0.0 | 0.1 | 4.4
CCCC#Cc1cnc2c(c1)C(=O)N([C@H](C)CO)C[C@@H](C)[C@H](CN(C)C(=O)CCN1CCCCC1)O2 | / | / | / | / | / | -1.1 | / | /
C[C@@H]1CCCCO[C@@H](CN(C)S(=O)(=O)c2cccs2)[C@H](C)CN([C@H](C)CO)C(=O)c2cc(NC(=O)NC3CCCCC3)ccc2O1 | / | / | / | / | / | 0.4 | / | /
CC(Sc1ccc(Cl)cc1)C(=O)N(C)CC(=O)Nc1ccc(N2CCOCC2)cc1 (centres undefined) | -4.6 | 56.4* | -1.2 | 0.4 | 188.8 | 0.1 | 5.5 | -7.0
O=S(=O)(/N=C(/Nc1cccc2ccccc12)c1ccccc1)c1cccs1 | -0.9 | 99.9* | 0.3 | 0.9 | 350.0 | / | 5.0 | -13.1
COc1ccccc1N(CC(=O)NC1CCCCC1)S(=O)(=O)c1cccs1 | 0.8 | 7.0 | 0.3 | 2.5 | 146.8 | 0.0 | / | /
SMILES | V-ATPase pH | Arr AP2 block | NTR1 ag | MIN6 prolif | T cell HTS | Xi reactivation | Arr AP2 CP1 | GST-FITC bead
CCOC(=O)CCCCCC(=O)Nc1ccc2c(c1)C(=O)N([C@@H](C)CO)C[C@H](C)[C@H](CN(C)S(C)(=O)=O)O2 | / | / | / | / | / | -0.1 | / | /
CC1(C)Cc2c(sc3c2c(=O)n(Cc2ccccc2)c2nncn32)CO1 | 2.6 | 62.2* | / | / | / | / | 8.2 | -0.2
CCCCNc1nc(=S)[nH]c2cc(OC)c(OC)cc12 | 1.6 | 4.5 | 1.8 | -1.1 | 151.6 | / | / | /
Cc1cccc(N/C=C/c2onc(C)c2[N+](=O)[O-])c1 | -0.9 | 7.5 | 3.5 | -4.7 | 255.1 | / | / | /
O=S(=O)(Nc1ccc2c(c1)OCCO2)c1c(F)cccc1F | -1.2 | 59.1* | 0.2 | -0.3 | 182.5 | 0.5 | -11.3 | 0.7
Cc1nn(-c2ccccn2)c2c1C(c1ccsc1)C1=C(CCCC1=O)N2 (centres undefined) | -0.3 | 105.4* | 2.3 | -3.7 | 395.8 | / | -11.5 | 2.8
COc1cc(OC)cc(C(=O)Nc2nc3ccc(S(C)(=O)=O)cc3s2)c1 | 4.2 | 104.2* | 1.9 | -4.2 | 205.1 | 0.2 | 3.3 | -2.1
COc1ccc2c3c(n(C)c2c1)[C@H](CO)N(CC1CCCCC1)CC31CCN(C(C)=O)CC1 | / | / | / | / | / | 0.2 | / | /
CCCCn1c(N)c(NCC(C)C)c(=O)[nH]c1=O | -3.7 | 56.9* | 3.5 | -2.5 | 680.5 | 0.2 | -8.5 | 0.3
COc1ccccc1-n1c(SCC(=O)NC2CC2)nc2ccccc2c1=O | -4.5 | 59.9* | 0.0 | -0.3 | 342.9 | 0.2 | -6.1 | -5.4
O=C(c1cnn2c(C(F)F)cc(-c3ccccc3)nc12)N1CCCc2ccccc21 | 1.1 | -7.9 | 7.5 | -3.3 | 179.3 | / | 5.4 | 3.0
COC(=O)Cn1c(=NC(=O)c2cc(-c3cccs3)nc3ccccc23)sc2cc(S(N)(=O)=O)ccc21 | -2.0 | 63.4* | 5.0 | 0.0 | 425.2 | 0.0 | 0.1 | -6.5
C[C@H]1CN(C)C(=O)c2cc([N+](=O)[O-])ccc2O[C@@H]1CN(C)C(=O)OC(C)(C)C | / | / | / | / | / | 0.3 | / | /
